HIV Rev-RRE inh: disrupts HIV-1 Rev binding to RRE RNA | Rev peptide-RRE RNA binding, FRET | inhibition, % at 8 µM | 97,000 tested, 0.79% active | P05866;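 active = inhibition above the screen-wide mean plus 3 SD, cut at about 35% in these data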;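 also: 0% = median DMSO wells and 100% = median Neomycin B control wells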
Target sequence (P05866 whole entry, looked up): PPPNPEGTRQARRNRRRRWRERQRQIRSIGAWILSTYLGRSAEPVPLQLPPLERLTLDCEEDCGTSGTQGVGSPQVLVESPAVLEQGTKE
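Probe or stimulus: fluorescein-Rev peptide as binding partner; assay system: Cy5-tagged RRE RNA duplex with fluorescein-tagged Rev peptide; timing: 5 min compound–RNA preincubation, then 15 min with peptide, 25 °C; medium: HEPES pH 7.5 buffer with KCl, MgCl2, NaCl and EDTA; signal: fluorescein-to-Cy5 FRET, 480 nm excitation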
CYP2C9 activ: CYP2C9 (human) activation; recombinant CYP2C9, luciferin-H conversion, luminescence; stronger effect = higher value; factor 1 = untreated enzyme, 0 = blocked; activation factor at 5 µM; 96,000 tested, 1.4% active;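 active = activation factor of 2 or more for CYP2C9 at a 5 µM dose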;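 also: 0 = sulfaphenazole-blocked wells and 1 = vehicle-only wells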
Target sequence (P11712 whole entry, looked up): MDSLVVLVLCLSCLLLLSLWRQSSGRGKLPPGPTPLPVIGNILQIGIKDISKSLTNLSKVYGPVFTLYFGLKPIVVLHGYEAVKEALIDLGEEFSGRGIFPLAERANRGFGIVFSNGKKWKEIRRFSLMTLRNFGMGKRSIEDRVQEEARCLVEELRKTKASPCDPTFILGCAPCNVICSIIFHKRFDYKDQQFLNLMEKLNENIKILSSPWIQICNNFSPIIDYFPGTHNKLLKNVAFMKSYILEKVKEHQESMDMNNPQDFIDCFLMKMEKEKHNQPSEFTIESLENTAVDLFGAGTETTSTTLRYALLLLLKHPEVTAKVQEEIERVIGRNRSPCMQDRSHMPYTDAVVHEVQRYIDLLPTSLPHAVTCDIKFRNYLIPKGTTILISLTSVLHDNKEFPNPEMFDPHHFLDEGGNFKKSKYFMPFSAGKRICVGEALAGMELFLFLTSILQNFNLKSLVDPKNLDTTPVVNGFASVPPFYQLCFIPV
CYP2C19 inhib: blocks human cytochrome P450 2C19. P33261. CYP2C19 Supersomes, luciferin-H EGE luminescence, 30 min. inhibition, % at 5 µM. 96,000 tested, 21% active;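 active = CYP2C19 inhibition above a set limit at 5 µM in the primary screen, cut at about 50% in these data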;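 also: plate controls were negative control wells for no effect and 2.5 mM tranylcypromine positive control for full effect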
CYP2C19 act: increases human CYP2C19 enzyme activity; P33261; recombinant CYP2C19, luciferin-H EGE luminescence; stronger effect = higher value; 0 = fully inhibited enzyme, 1 = untreated enzyme; activation factor at 5 µM; 96,000 tested, under 10 active;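 active = activation factor of at least 2 at 5 µM in the primary screen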;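 also: 0 = wells with 2.5 mM tranylcypromine and 1 = vehicle-only wells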
CYP2C9 inh: inhibitors of human CYP2C9. CYP2C9 Supersomes, luciferin-H conversion, luminescence. P11712. AID 777. 96,000 tested, 20% active. inhibition, % at 5 µM;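 active = blocking of liver enzyme CYP2C9 beyond about 50% at 5 µM, limit read from the data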
Cav3 T inh: human Cav3.2 channel inhibition, primary screen; B-score at 10 µM; Cav3.2-expressing cells, Fluo-4 calcium fluorescence FDSS; stronger effect = lower value; O95180; AID 449739; 100,000 tested, 4% active;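 active = single-dose well whose peak fluorescence ratio is a statistical outlier from its plate by either plate-standardised score or position-corrected B-score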
Starred values were filed as active, the others as inactive; · = no result given; [ ] = another dose, or the depositor's remark. A selection: hits, their analogues and other compounds. The true share with any hit is near 27%.

SMILES | HIV Rev-RRE inh | CYP2C9 activ | CYP2C19 inhib | CYP2C19 act | CYP2C9 inh | Cav3 T inh
O=c1c2ccccc2nnn1CSc1nc2ccccc2c(=O)n1Cc1ccco1 | · | 0.7 | 25 | 0.8 | 29 | -0.83
COc1ccc(S(=O)(=O)NCCC(=O)NCc2cccs2)cc1 | 9 | 1.9 | -2 | 1 | -85 | 0.024
Cc1ccccc1Nc1nc(Nc2ccccc2C)nc(SC2=NCCS2)n1 | -1 | 0.2 | 54* | 0.5 | 77* | -4.6*
Clc1ccccc1CSc1nc2ccncc2[nH]1 | 8 | 0.7 | 99* | 0 | 32 | ·
COC(=O)c1ccc(NC(=O)c2cccc(Cl)c2)o1 | -5 | 0.7 | 18 | 0.8 | 25 | -0.029
Cc1onc(-c2ccccc2Cl)c1C(=O)OCC(=O)Nc1ccc2c(c1)OCO2 | · | 0.1 | 99* | 0 | 88* | -6.3*
CC(=O)Nc1nc(CC(C)C)cc(-c2ccco2)c1C#N | -2 | 1 | -11 | 1.1 | 1 | -0.057
CC(/C=C/c1ccco1)=N/NC(=O)Cc1cccs1 | 11 | 0.9 | 2 | 1 | 12 | 1.1
O=C1CC(C(=O)Nc2ccc(O)c(C(=O)O)c2)C(c2ccccc2)O1 (configuration not stated) | 0 | 0.7 | -15 | 1.1 | 29 | -0.13
CCOC(=O)C1=C(C)NC(SCC(N)=O)=C(C#N)C1c1cccs1 (configuration not stated) | 5 | 0.5 | 52* | 0.5 | 52* | 1.5
CCOC(=O)/C(C#N)=C\C=C1C=CN(C)C=C1 | 130*[fluorescence artefact?] | 1 | -13 | 1.1 | 5 | -4.8*
O=C(CN(C1CCCCC1)S(=O)(=O)c1ccc(Cl)cc1)NCc1cccnc1 | 7 | 0.1 | 100* | 0 | 92* | -0.014
CCCCOCCCn1c(-c2ccco2)nc2nc3ccccc3nc21 | 17 | 0.5 | 50 | 0.5 | 52* | 0.64
CCc1ccc(NS(=O)(=O)c2ccc3[nH]cc(C(=O)NCC4CCCO4)c(=O)c3c2)cc1 (configuration not stated) | 14 | · | · | · | · | ·
CC(=O)N1CCC(=NNS(=O)(=O)c2cccc([N+](=O)[O-])c2)CC1 | 7 | 1.2 | -10 | 1.1 | -24 | 0.28
CCc1cccc(NC(=O)CN(c2ccc(OC)cc2)S(=O)(=O)c2c(C)n[nH]c2C)c1 | 13 | 0.2 | 88* | 0.1 | 78* | -4.2*
CC1(C)Nc2ccccc2N(CCC(=O)N2CCOCC2)C1=O | 12 | 0.9 | 3 | 1 | 14 | -0.3
Cc1nnc(SCC(=O)Nc2ccc(Cl)cn2)[nH]c1=O | 2 | · | · | · | · | 0.18
Cc1ccc(S(=O)(=O)N2CCN(CC(=O)NC3CCCc4ccccc43)CC2)cc1C (configuration not stated) | 2 | 1.1 | 70* | 0.3 | -12 | -3.3
Cc1cc(C)n2nc(SCc3nnc(SCc4ccccc4C)s3)nc2n1 | 9 | 1 | 77* | 0.2 | 0 | -1.2
CC(C)Cn1c(=O)c2c(c3ccccc31)OC(C)C(=O)N2 (configuration not stated) | 10 | · | · | · | · | 0.94
CC1=Nc2cccc3cccc(c23)N1 | 3 | 1 | 1 | 1 | 4 | 0.091
O=C(Nc1ccccc1)N(CCCN1CCOCC1)Cc1cc2cc3c(cc2[nH]c1=O)OCCO3 | 4 | · | · | · | · | 0.25
O=C(Nc1ccc2c(c1)OCO2)c1c(F)cccc1F | 2 | 0.8 | 13 | 0.9 | 17 | -3.3*
NC(=O)c1ccccc1NC(=O)/C=C/C(=O)O | 17 | 1 | 7 | 0.9 | 2 | 0.022
SMILES | HIV Rev-RRE inh | CYP2C9 activ | CYP2C19 inhib | CYP2C19 act | CYP2C9 inh | Cav3 T inh
CC1C(=O)C(C)C(c2ccco2)NC1c1ccco1 (configuration not stated) | · | 1.3 | 94* | 0.1 | -29 | -2.8
O=C(Cn1cc([N+](=O)[O-])cn1)Nc1ccn(Cc2c(F)c(F)c(F)c(F)c2F)n1 | 5 | 0.7 | 30 | 0.7 | 26 | 0.63
CC(C)c1nnc(NC(=O)c2c(O)c3cccc4c3n(c2=O)CCC4)s1 | 6 | 0.4 | 5 | 0.9 | 63* | -0.61
CCOc1ccc(OCC)c(NC(=O)CCn2c(=O)oc3ccccc32)c1 | 12 | 0.5 | 36 | 0.6 | 49 | 0.036
CCC(C)(C)n1nnnc1C(c1cc2ccc(C)cc2[nH]c1=O)N(Cc1cccnc1)Cc1ccco1 (configuration not stated) | 3 | 0.1 | 99* | 0 | 89* | -2.2
CCc1nn(C(C)C(=O)NC(C)CCc2ccco2)c(=O)c2cc3occc3n12 (configuration not stated) | · | 0.2 | 60* | 0.4 | 77* | 0.11
Cn1cc(Cl)c(C(=O)Nc2nc3ccccc3s2)n1 | -2 | 1.1 | 54* | 0.5 | -6 | 0.0071
Cc1cc(-c2nc3cccnc3s2)ccc1NS(=O)(=O)c1ccc2c(c1)OCCO2 | 7 | 0 | 31 | 0.7 | 96* | -0.48
CCNc1ccc(Br)cc(C(=O)/C=C/c2ccccc2Cl)c1=O | 77*[fluorescence artefact?] | · | · | · | · | -2.4
Cc1[nH]c2ccccc2c(=O)c1CN(C)Cc1ccccc1 | 0 | 0.9 | 0 | 1 | 12 | 0.5
COC(=O)c1ccc2c(=O)n(CCN3CCOCC3)c(SCC(=O)C(C)(C)C)nc2c1 | -4 | 0.6 | 5 | 1 | 41 | ·
COC(=O)CC1=NC(=O)CS1 | · | 1.1 | -21 | 1.2 | -14 | 0.93
CCO[C@H]1OC(C(=O)N2CCOCC2)=C[C@@H](c2ccc(Br)cc2)[C@@H]1CCCO | · | · | · | · | · | 0.38
OCC[C@@H]1C[C@H](O)[C@@H](O)[C@]2(CCCO2)O1 | · | · | · | · | · | -0.075
CCn1c(=O)c(C(=O)CN(C)Cc2cccc(OC)c2OC)c(N)n(Cc2ccccc2)c1=O | -2 | 0.7 | 67* | 0.3 | 34 | 1.1
CC1CCN(S(=O)(=O)c2ccc(NC(=O)Cn3nnc(-c4ccccc4F)n3)cc2)CC1 | 15 | 0.2 | 39 | 0.6 | 80* | -1.5
Cc1cccc(Nc2nnc(SCc3cn4ccsc4n3)s2)c1 | 7 | 0.4 | 74* | 0.3 | 57* | -0.66
CC1Cc2ccccc2N1C(=O)c1ccc2snnc2c1 (configuration not stated) | 7 | 0.8 | 81* | 0.2 | 15 | 0.81
CCc1cc(C(=O)NNC(=S)NCC2CCCO2)cs1 (configuration not stated) | 5 | 1.4 | 33 | 0.7 | -40 | 0.42
CS(=O)(=O)N1CCN(Cc2ccccc2C(F)(F)F)CC1 | 4 | 0.8 | 73* | 0.3 | 18 | -0.093
CCCCOc1ccc(CN2CCC(O)CC2)cc1 | 5 | 0.8 | 19 | 0.8 | 23 | 0.54
O=S(=O)(Nc1ncnc2c1oc1ccccc12)c1ccc(Cl)s1 | · | 0.1 | 61* | 0.4 | 92* | -2
CCOC(=O)C1=C(C)N(CCCC(=O)NCc2ccc3c(c2)OCO3)C(=O)NC1c1ccc(Br)cc1 (configuration not stated) | · | · | · | · | · | -2.1

Compound activity from PubChem.
